High-throughput results from PubChem BioAssay.
PRMT1 inh – inhibitors of human PRMT1; Q99873; recombinant PRMT1, activity-based probe fluorescence polarization; hit rate 1.3% among 370,000; inhibition, % at 2.79 µM; AID 652257;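 active = inhibition above about 21% made by adding two undisclosed values, limit read from the data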
SIAE inh – blocks human sialic acid acetylesterase | Q9HAT2 | SIAE FP-Rh probe binding, fluorescence polarization | inhibition, % at 9.66 µM | hit rate 0.69% among 370,000 | AID 1053197;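 active = inhibition above a cutoff: mean of compounds within the control limits plus 3 SD of those, cut at about 17% in these data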;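 note: 0% = plate median of compound wells and 100% = probe without SIAE protein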
ATG4B inhibitor – blocks human ATG4B protease cleavage of LC3 substrate. ATG4B cleavage of LC3-PLA2, NBD-HPC fluorescence, 1 h. inhibition, % at 8.33 µM. hit rate 0.51% among 340,000; in the data active = inhibition above about 40%
ABHD4 inh – inhibitors of mouse ABHD4 | purified mABHD4, FP-Rh probe fluorescence polarization | AID 720543 | hit rate 0.54% among 370,000 | inhibition, % at 8.92 µM;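 active = inhibition exceeding the mean over every tested compound plus 3 SD, cut at about 30% in these data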;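 note: 0% = plate median of compound wells and 100% = S159A mutant with DMSO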
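Test system: mouse ABHD4 enzyme, wild type. Reagent: FP-Rh fluorescent activity-based probe, added after compound pre-incubation. Timing: pre-incubation 45 min, probe exposure 60 min, at 25 °C. Technique: FP readout, ex 525 nm / em 598 nm. Benchmarks: high control S159A mutant with DMSO, low control median of compound wells.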
HTRA1 inh – HTRA1 (human) protease inhibition | Q92743 | inhibition, % at 5.96 µM | hit rate 0.5% among 340,000 | recombinant HTRA1, FP-rhodamine activity-based probe, fluorescence polarization | AID 504803; in the data active = inhibition above about 36%;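 note: 0% = enzyme with DMSO and 100% = wells lacking enzyme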
Target sequence (Q92743 whole entry, looked up): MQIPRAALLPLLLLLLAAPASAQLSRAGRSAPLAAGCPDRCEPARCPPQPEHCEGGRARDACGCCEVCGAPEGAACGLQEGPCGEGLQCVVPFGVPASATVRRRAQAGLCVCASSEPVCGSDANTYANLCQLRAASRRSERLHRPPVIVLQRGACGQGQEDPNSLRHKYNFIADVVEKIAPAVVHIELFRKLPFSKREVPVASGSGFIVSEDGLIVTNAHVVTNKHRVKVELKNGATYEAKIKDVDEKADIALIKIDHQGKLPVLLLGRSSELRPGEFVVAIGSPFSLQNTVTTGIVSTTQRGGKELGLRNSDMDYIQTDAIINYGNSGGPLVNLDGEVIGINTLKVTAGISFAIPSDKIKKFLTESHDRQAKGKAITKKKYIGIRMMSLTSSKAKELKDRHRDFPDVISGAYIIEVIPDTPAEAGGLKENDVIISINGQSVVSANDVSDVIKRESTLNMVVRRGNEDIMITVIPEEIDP
TCR CD3 inh – human TCR-CD3 binding inhibition; TAMRA-labeled TCR probe fluorescence, biochemical; inhibition, % at 9.4 µM; hit rate 0.37% among 360,000; in the data active = inhibition above about 19%;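 note: recombinant mutant TCR 2C K166C tagged with TAMRA read by polarization; 0% = receptor in buffer alone and 100% = receptor with positive control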
Starred values were filed as active, the others as inactive; . = no result shown; ! = not confirmed by another sample. An excerpt weighted towards active compounds, which were near 2.9% of everything screened.

SMILES	PRMT1 inh	SIAE inh	ATG4B inhibitor	ABHD4 inh	HTRA1 inh	TCR CD3 inh
C=C1C(=O)[C@@]23[C@H](O)C[C@@H]4C(C)(C)CC[C@H](O)[C@]4(C)[C@@H]2C[C@H](O)[C@@H]1[C@H]3O	22*	4	0	-1	-4	-4
Cc1ccc2c(c1C)NC(C(=O)O)C1CC=CC21 (centres undefined)	.	.	14	.	51*	.
CC(C)CNS(=O)(=O)CC1NCc2ccccc21 (centres undefined)	1	-2	.	-6	.	.
COc1ccc(/C(C)=N\NC(=O)c2ccco2)cc1	3	-2	.	3	.	.
N#CC1(C#N)CC(C=O)=C(N)C1(C#N)CC(=O)c1ccc(F)cc1 (centres undefined)	24*	-4	-5	15	-6	-16
COC(=O)c1cc(C)nc(Sc2ccccc2N)n1	25*	6	15	-1	.	2
CC[C@]12c3[nH]c4cc(-c5ccco5)ccc4c3CCN1C(=O)[C@@H](CC(=O)NCC13CC4CC(CC(C4)C1)C3)C[C@@H]2C(=O)N1CCN(C(=O)C2CC2)CC1	11	4	-7	17	0	-4
O=CN/C=C/c1cc(O)ccc1O	48*	17	-23	19	11	6
O=C(Nc1ccccc1)Nc1nc(-c2ccc(Cl)cc2)cs1	-2	2	4	0	-2	-4
CCCCNC(=O)N1CCCC1C(=O)Nc1cccc(OC)c1 (centres undefined)	2	4	.	6	.	.
CCCCCCc1c(O)c2ccccc2[nH]c1=O	3	0	-12	12	9	1
CC(C)(C)c1nc(SCC(=O)N2CCCC2)c2ccccc2n1	1	1	-1	4	0	7
Clc1ccc(/C=N/Nc2ncnc3nc[nH]c23)cc1	8	2	-5	-2	3	-1
COc1cccc(OC)c1C(=O)NCCc1ccccc1	10	-3	-6	-7	-3	1
O=S1(=O)c2ccc(Br)cc2OC[C@@H](c2ccccc2)N1Cc1cn(Cc2ccccc2)nn1	2	-1	.	4	.	.
Cc1cccc(Nc2n[nH]c(=S)s2)c1C	24*	9	-6	0	-3	5
COCCCNc1nc2c(c(=O)[nH]c(=O)n2C)n1CC(O)COc1ccccc1C (centres undefined)	1	19*	-4	7	2	7
CCOc1ccccc1CNC(=O)c1ccc2c(c1)N(CC)CCS2	23*	15	24	6	-8	1
CCCCCNC(=O)C(C1CC1)n1c(=O)c(-c2ccco2)nc2ccccc21 (centres undefined)	22*	4	.	6	.	-1
CC(C)N1CCCCC(NC(=O)COCc2ccccc2)C1=O (centres undefined)	3	-1	.	0	.	.
O=C(Nc1cccs1)OC1CC2CC1[C@H]1CCCCN1C2 (some centres undefined)	-4	10	.	-7	.	.
Cc1oc(-c2ccc(Cl)cc2)cc1C(=O)N1CCC1(C)C(=O)O (centres undefined)	23*	-2	.	-4	.	3
CCCCCN1CCCCC(NC(=O)c2ccc(F)c(F)c2)C1=O (centres undefined)	3	1	.	3	.	.
CCCCCC(=O)NC1CCCCN(C)C1=O (centres undefined)	-5	4	.	-4	.	-3
COc1ccc(-n2c(SCC(=O)N3CCCCC3C)nnc2-c2ccncc2)cc1 (centres undefined)	-2	4	.	7	.	.
SMILES	PRMT1 inh	SIAE inh	ATG4B inhibitor	ABHD4 inh	HTRA1 inh	TCR CD3 inh
CCc1ccccc1N(CC(=O)N/N=C/c1ccc(OC(=O)OC)c(OC)c1)S(C)(=O)=O	2	6	-10	-4	2	-2
CNc1cccnc1C=NNC(N)=S	24*	5	6	3	3	0
COc1cccc(N2CCN(C(=O)CCn3nnc4ccccc43)CC2)c1	1	0	.	-2	.	.
O=C1CCCCC1Nc1ccc([N+](=O)[O-])cc1 (centres undefined)	0	-4	-5	2	5	6
CCN1CCN(Cc2ccc(NC(=O)c3cc(NC(=O)c4cc(-c5ccc(OC)cc5)n[nH]4)cc(OC)c3)cc2C(F)(F)F)CC1	-2	-136	-29	-88	-105	28*
O=C1CCN2C=Nc3cccc4ccc1c2c34	124*	4	-56	13	5	1
O=S(=O)(c1ccc(N=C2NN=C(c3cc(F)ccc3F)CS2)cc1)N1CCOCC1	55*	-23	-8	-36	.	5
CCN1CCN(C2=C(NS(=O)(=O)c3ccc(Br)cc3)C(=O)c3ccccc3C2=O)CC1	22*	9	-14	6	6	0
C#CC[N+](C)(C)CCCCCCCCCCCC	3	-7	20	11	3	-6
Cc1ccc(CN2CCCCC(NC(=O)c3ccccc3C)C2=O)cc1 (centres undefined)	-2	8	.	-1	.	.
c1ccc(Cn2ccc3ccc(-c4ccc5ccn(Cc6ccc7ccccc7c6)c5c4)cc32)cc1	2	-1	.	8	.	.
COCCCNc1oc(COc2ccc(Cl)cc2Cl)nc1C#N	-4	17*	1	-7	2	0
COC(=O)c1ccc(NCc2cc(O)ccc2O)cc1O	23*	6	-9	23	6	1
O=C(Nc1ccc2nc(-c3ccco3)c(-c3ccco3)nc2c1)N1CCCCCC1	.	.	47*	.	.	.
CCCCNS(=O)(=O)/C=C/c1cc(C)ccc1CNC(=O)OC(C)(C)C	-4	8	.	-10	.	.
Cc1ccc(C(=O)N(C)[C@H]2C[C@H]3c4[nH]c5c(-c6ccccc6)cccc5c4CCN3C(=O)[C@H]2[C@H](C)O)cc1	-1	-29	.	-11	.	-12
CC(C)CCNC(=O)C(NS(=O)(=O)c1ccc2c(c1)c(=O)n(C)c(=O)n2C)c1ccccc1 (centres undefined)	21*	-6	-14	-2	4	4
C=CCOc1ccccc1C(=O)/C=C1/C(=O)Nc2ccccc21	23*	2	-8	11	-4	1
CN1C(=O)c2cccc3c(S(=O)(=O)NCc4ccco4)ccc1c23	22*	5	-12	3	-3	-7
O=C(CSc1cccc[n+]1[O-])Nc1cc2c(cc1Cl)C(=O)c1ccccc1C2=O	23*	-2	-3	7	4	-9
COc1cc(NC(=O)Nc2ccc3c(c2)OCO3)cc(OC)c1OC	-4	4	-6	-4	1	4
